Reference: article PMC5319884 (Biochemistry, 2017)
“Also recorded” adds a separate entry of the source. Like-named read-outs stand apart in the source and are kept apart here.

Tests used:
Format in all cases: biochemical
hGOAT [1] = target: T1, hGOAT (Homo sapiens, UniProt Q96T53); experiment: in vitro hGOAT octanoylation activity assay
T1 sequence (Q96T53 1-435): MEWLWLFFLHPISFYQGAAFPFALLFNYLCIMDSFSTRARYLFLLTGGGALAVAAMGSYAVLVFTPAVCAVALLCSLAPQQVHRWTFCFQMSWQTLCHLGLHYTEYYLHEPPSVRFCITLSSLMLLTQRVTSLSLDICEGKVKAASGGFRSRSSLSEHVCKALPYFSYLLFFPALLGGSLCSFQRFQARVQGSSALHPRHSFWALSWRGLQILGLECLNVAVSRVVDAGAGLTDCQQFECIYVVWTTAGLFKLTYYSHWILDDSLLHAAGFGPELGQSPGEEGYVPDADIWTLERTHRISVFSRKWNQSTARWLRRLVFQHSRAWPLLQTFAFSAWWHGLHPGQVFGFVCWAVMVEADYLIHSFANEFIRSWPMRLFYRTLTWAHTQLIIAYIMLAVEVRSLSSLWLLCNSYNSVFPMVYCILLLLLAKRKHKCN
Procedure, shortened: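 hGOAT was expressed in Sf9 cell membrane fractions, homogenized by needle, and ~100 μg membrane protein was preincubated 30 min at room temperature with 1 μM MAFP and test compound or vehicle (DMSO or ethanol) in 50 mM HEPES pH 7.0. Reactions were started with 500 μM octanoyl-CoA and 1.5 μM acrylodan-labeled peptide, run 3 h at room temperature in the dark, acid/isopropanol-stopped, TCA-clarified and analysed by reverse-phase HPLC. Percent activity was taken as octanoylated/total peptide fluorescence relative to vehicle, from three independent determinations.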

hGOAT [2] = target: T1, hGOAT; experiment: inhibitor reversibility; details: pretreatment at 3 x IC50, 10-fold dilution
Procedure, shortened: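 Undiluted homogenised Sf9 membrane containing hGOAT (~7 μg/μL protein) was preincubated 30 min at RT with 10 μM MAFP and inhibitor or vehicle (DMSO or ethanol). It was then diluted 10-fold into 50 mM HEPES pH 7.0 with 500 μM octanoyl CoA, 1.5 μM GSSFLC-acrylodan, and either vehicle or inhibitor at the same final level as in preincubation. Reactions ran 3 h at RT in the dark, followed by RP-HPLC quantitation of octanoylated peptide.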

hGOAT [3] = target: T1, hGOAT; experiment: inhibitor time dependence with hGOAT; details: preincubation 5-60 min, 10 min reaction, 30 μM CDDO-EA
Procedure, shortened: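 hGOAT Sf9 membranes (~100 μg protein) were first preincubated 30 min at RT with 1 μM MAFP in 50 mM HEPES pH 7.0. Inhibitor or vehicle was then added for 5, 10, 30 or 60 min before starting with 500 μM octanoyl CoA and 1.5 μM GSSFLC-acrylodan. The reaction ran only 10 min at RT in the dark, then was stopped and analysed by RP-HPLC. % activity versus vehicle and IC50 were derived per preincubation time; minimum of three measurements.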

mGOAT = target: T2, mGOAT (Mus musculus, UniProt P0C7A3); experiment: in vitro mGOAT octanoylation activity assay; details: side-by-side assay, mGOAT IC50 higher than hGOAT
T2 sequence (P0C7A3 1-435): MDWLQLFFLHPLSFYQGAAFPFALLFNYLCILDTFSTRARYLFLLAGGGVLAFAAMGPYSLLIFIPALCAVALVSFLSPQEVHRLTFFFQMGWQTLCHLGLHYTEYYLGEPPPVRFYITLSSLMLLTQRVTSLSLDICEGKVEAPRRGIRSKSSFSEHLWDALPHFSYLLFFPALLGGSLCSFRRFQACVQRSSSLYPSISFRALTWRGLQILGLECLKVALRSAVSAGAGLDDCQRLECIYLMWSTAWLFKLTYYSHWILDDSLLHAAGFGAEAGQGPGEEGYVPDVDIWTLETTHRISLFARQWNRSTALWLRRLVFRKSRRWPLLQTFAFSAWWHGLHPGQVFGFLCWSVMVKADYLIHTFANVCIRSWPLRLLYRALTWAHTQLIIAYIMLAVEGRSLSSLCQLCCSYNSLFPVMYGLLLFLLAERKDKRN
Procedure, shortened: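 mGOAT and hGOAT were expressed in Sf9 insect-cell membrane fractions, which were thawed on ice and homogenised through an 18-gauge needle. About 100 μg membrane protein was preincubated 30 min at room temperature with 1 μM MAFP plus inhibitor or vehicle (DMSO or ethanol) in 50 mM HEPES pH 7.0.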

| Molecule | inhibition of hGOAT activity (hGOAT [1]) | reversibility of hGOAT inhibition (hGOAT [2]) | inhibition of hGOAT activity (hGOAT [1]; at concentrations up to 100 μM) | other results |
| --- | --- | --- | --- | --- |
| CC1(C)CC[C@]2(C(=O)O)CC[C@]3(C)[C@H](C(=O)C=C4[C@@]5(C)C=C(C#N)C(=O)C(C)(C)[C@@H]5CC[C@]43C)[C@@H]2C1 [Compound 5] | lack of inhibition | – | – | – |
| CCN1C(=O)C=CC1=O [NEM, N-ethylmaleimide] | efficiently inhibits hGOAT | irreversible hGOAT inhibition | – | – |
| CC1(C)CC[C@]2(C)CC=C3[C@]4(C)CC[C@H]5C(C)(C)[C@@H](O)CC[C@]5(C)[C@H]4CC[C@@]3(C)[C@@H]2C1 [Compound 8, taraxerol] | – | – | fails to inhibit | – |
| [Dap^3]octanoyl-ghrelin (1-5)-NH2 | – | reversible inhibition | – | – |
| CCNC(=O)[C@]12CCC(C)(C)C[C@H]1[C@H]1C(=O)C=C3[C@@]4(C)C=C(C#N)C(=O)C(C)(C)[C@@H]4CC[C@@]3(C)[C@]1(C)CC2 [Compound 3] | most potent inhibition of hGOAT | reversible hGOAT inhibition | – | time dependence of hGOAT inhibition (hGOAT [3]): time-dependent inhibition; IC50 against mGOAT relative to hGOAT (mGOAT): ~ 8 fold |
| C[C@H]1[C@H](C)CC[C@]2(C(=O)O)CC[C@]3(C)C(=CC[C@@H]4[C@@]5(C)CC[C@H](O)C(C)(C)[C@@H]5CC[C@]43C)[C@H]12 [Compound 6, ursolic acid] | – | – | negligible inhibition | – |
| COC(=O)[C@]12CCC(C)(C)C[C@H]1[C@H]1C(=O)C=C3[C@@]4(C)C=C(C#N)C(=O)C(C)(C)[C@@H]4CC[C@@]3(C)[C@]1(C)CC2 [Compound 2, methyl 2-cyano-3,12-dioxooleana-1,9(11)dien-28-oate] | exhibits inhibitory activity against hGOAT; also recorded: most potent inhibition of hGOAT | – | – | – |
| CC1(C)CC[C@]2(C(=O)O)CC[C@]3(C)C(=CC[C@@H]4[C@@]5(C)CC[C@H](O)C(C)(C)[C@@H]5CC[C@]43C)[C@@H]2C1 [Compound 7, oleanic acid] | – | – | negligible inhibition | – |
| C[C@]12CC[C@@H]3c4ccc(O)cc4CC[C@H]3[C@@H]1CCC2=O [Compound 15, estrone] | lack of hGOAT inhibition | – | – | – |
| O=C1C=CCCC1 [Compound 18, cyclohexenone] | – | – | – | inhibition of hGOAT activity (hGOAT [1]; at concentrations up to 1 mM): does not inhibit hGOAT activity |
